The RNAGym collection of RNA variant scans (doi:10.1126/science.aae0568)
Variants at the floor of the assay were thinned out.

B1: tRNA (parent)
chain: GUUCCGUUGGCGUAAUGGUAACGCGUCUCCCUCCUAAGGAGAAGACUGCGGGUUCGAGUCCCGUACGGAACG

Variants of: B1
Assay: yeast fitness relative to wild type (ratio to wild type); higher = fitter; tRNA-Arg(CCU), competitive growth, 37 C, YPD
Method in brief: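 Start and end populations of a pooled competition were compared by 100-nucleotide paired-end sequencing of gene amplicons. The Saccharomyces cerevisiae strains carried tRNA-Arg(CCU) gene variants at the native genomic locus, synthesised with a 3% per-site mutation rate at 69 sites, and competed in YPD at 37°C for 24 hours in six parallel replicates. Darwinian fitness relative to wild type was based on the change in genotype frequencies. Genotypes required ≥ 100 starting reads, and estimates < 0.5 were set to 0.5.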

Going from G10C G18A C22U to G10C C33A G56C, the yeast fitness falls from 0.633 to 0.577.

C11A A15G C22U C29A A43U A45G A57U and G10C U19G C62G cannot be ordered by yeast fitness: at most 0.5 for the first, at most 0.5 for the second.

C11A A21C U53A C62U and G10C C30G C49G cannot be ordered by yeast fitness: at most 0.5 for the first, at most 0.5 for the second.

G10C C29G A65C and C11A A20U U47C C60G cannot be ordered by yeast fitness: at most 0.5 for the first, at most 0.5 for the second.

First: C11A A42G
Second: C11A A43G G50C G56C
The yeast fitness of the first is higher: 0.631 for the first, at most 0.5 for the second.

Going from C11A A43G A65C to C11A A42C G51A, the yeast fitness rises from 0.501 to 0.73.

Compared with C11A A15G C22U C29A A43U A45G, G10C C46A C55U is higher in yeast fitness: at most 0.5 for the first, 0.603 for the second.

G10C G25A U64C and C11A A14G G25C C29G cannot be ordered by yeast fitness: at most 0.5 for the first, at most 0.5 for the second.

C11A C30U C33G A40G and G10C C29G A37G cannot be ordered by yeast fitness: at most 0.5 for the first, at most 0.5 for the second.

Going from C11A A21G C62G to G10U A69C, the yeast fitness rises from 0.655 to 0.827.

Going from G10C C62A to C11A C27G U64A A65G G67U, the yeast fitness falls from 0.515 to at most 0.5.

Going from C11A C24U C34U G58C C62G G67A to C11A A15U A20C C34G C66U, the yeast fitness falls from 0.544 to at most 0.5.

Compared with C11A C33G A43C G68A, C11A A21U G58C A70C is lower in yeast fitness: 0.61 for the first, at most 0.5 for the second.

Going from C11A C33U C62U A69C to G10U, the yeast fitness rises from at most 0.5 to 0.887.

Going from C11A C27G U35A A43U U54C to G10U A15U C31G G50C U59C C62U, the yeast fitness falls from 0.556 to at most 0.5.

G10C U13C A15C C24U U54C C60A C62A and C11A G12A U16A G23C cannot be ordered by yeast fitness: at most 0.5 for the first, at most 0.5 for the second.

G10C G41C C62U C66G A70G and G10C C55G A70C cannot be ordered by yeast fitness: at most 0.5 for the first, at most 0.5 for the second.

Compared with C11A A14C C34A A36G, G10U A40G G58A G68C is higher in yeast fitness: at most 0.5 for the first, 0.631 for the second.

C11A C46U U53A G63C and G10C G39C G51A cannot be ordered by yeast fitness: at most 0.5 for the first, at most 0.5 for the second.

Compared with G10C C34G G67U, G10C C34G G67A is lower in yeast fitness: 0.584 for the first, at most 0.5 for the second.

C11A A15G C22G C61U G68A and C11A A21G C62G C66U cannot be ordered by yeast fitness: at most 0.5 for the first, at most 0.5 for the second.

First: C11A C30G C34G
Second: C11A C22U U26G A40U G48C
The yeast fitness of the first is higher: 0.579 for the first, 0.537 for the second.

Compared with C11A A15G, C11A A15U is lower in yeast fitness: 0.711 for the first, 0.658 for the second.

C11A C31U A37C G51C C55G and G10C C60U G63C cannot be ordered by yeast fitness: at most 0.5 for the first, at most 0.5 for the second.

First: G10C C34A A57U
Second: C11A C24G
The yeast fitness of the first is higher: 0.577 for the first, 0.52 for the second.

Compared with C11A C24U C31U, C11A G12C G63A is lower in yeast fitness: 0.547 for the first, at most 0.5 for the second.

First: C11A C34A A40G G44C A70U
Second: G10C U26A C49U A65U
The yeast fitness of the first is lower: at most 0.5 for the first, 0.553 for the second.

Compared with G10C G67A, G10C G67C is lower in yeast fitness: 0.673 for the first, 0.67 for the second.

First: G10C C29G U53A
Second: C11A C62G A70U
The yeast fitness of the first is lower: at most 0.5 for the first, 0.542 for the second.

C11A C27G C31U G68A and G10U A43G C46U cannot be ordered by yeast fitness: at most 0.5 for the first, at most 0.5 for the second.

First: C11A C31A G44C
Second: C11A A20U C29U C33G
The yeast fitness of the first is lower: at most 0.5 for the first, 0.578 for the second.

G10C C30A C66A and G10C C30A C66U cannot be ordered by yeast fitness: at most 0.5 for the first, at most 0.5 for the second.

G10C C27U G38A C46G G63A and C11A G12A C29U G48A G50A cannot be ordered by yeast fitness: at most 0.5 for the first, at most 0.5 for the second.

C11A A20U C22U G67C and G10C U19A C30G A40C G67C cannot be ordered by yeast fitness: at most 0.5 for the first, at most 0.5 for the second.

Going from C11A A36G A69C to C11A C34A G52C, the yeast fitness falls from 0.562 to 0.541.

G10C C27U A40U A45U and G10U C24G A45G cannot be ordered by yeast fitness: at most 0.5 for the first, at most 0.5 for the second.

Going from C11A C22U C55A to C11A, the yeast fitness rises from at most 0.5 to 0.676.

C11A C22U G39C U47A and C11A A40G A43U U59G cannot be ordered by yeast fitness: at most 0.5 for the first, at most 0.5 for the second.

Compared with C11A G17A C33U, G10C C46U C66U is higher in yeast fitness: at most 0.5 for the first, 0.561 for the second.

C11A A14G U19G A43C U53A and G10C C31A U32C G39A G52C cannot be ordered by yeast fitness: at most 0.5 for the first, at most 0.5 for the second.

C11A C24G C30U C31U C61U G67C and C11A C27G A70C cannot be ordered by yeast fitness: at most 0.5 for the first, at most 0.5 for the second.

First: G10C G25C G38C A40G A42G U64A G68A
Second: C11A C31U G41C A43C C60G
The yeast fitness of the first is higher: 0.515 for the first, at most 0.5 for the second.
